In brackets after ≈: the same amount, converted by molar mass.
Columns and labels:
Escherichia coli = assay: In vitro activity against Escherichia coli DNA gyrase subunit B supercoiling, expressed as IC50 novobiocin / IC50 compound; format: functional
[1] = tested on: Staphylococcus epidermidis; assay: Antibacterial activity against oxacillin resistant Staphylococcus epidermidis 012GO42; format: functional
How it was run: (§1)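 MIC read after 24 h incubation by two-fold broth microdilution. Strains are tested with their labelled resistance phenotypes (ofloxacin, oxacillin, erythromycin, novobiocin, teicoplanin or vancomycin resistance, as given in each strain designation).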

Staphylococcus aureus [2] = assay: Antibacterial activity tested against novobiocin resistant Staphylococcus aureus 011HT1; format: functional
How it was run: (§2)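 MIC by 2-fold broth microdilution, read after 24 h incubation; strain resistance phenotypes noted.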

Enterococcus faecium = assay: Antibacterial activity against vancomycin, teicoplanin, erythromycin resistant Enterococcus faecium; format: functional; how it was run: as §1
Streptococcus pyogenes = assay: Antibacterial activity tested against Streptococcus pyogenes 02AIUC1; format: functional; how it was run: as §2
Staphylococcus aureus [3] = assay: Antibacterial activity against Staphylococcus aureus 011HT3; format: functional; how it was run: as §2
[4] = In vitro activity against Staphylococcus aureus DNA gyrase subunit B supercoiling, expressed as IC50 novobiocin / IC50 compound; format: functional
Staphylococcus aureus [5] = assay: Antibacterial activity against ofloxacin,oxacillin,erythromycin resistant Staphylococcus aureus 011GO64.; format: functional; how it was run: as §1
[6] = tested on: DNA gyrase (Staphylococcus aureus); assay: In vitro activity against Staphylococcus aureus DNA gyrase supercoiling, expressed as IC50 novobiocin / IC50 compound

SMILES	Ratio (Escherichia coli)	MIC [1]	MIC (Staphylococcus aureus [2])	MIC (Enterococcus faecium)	MIC (Streptococcus pyogenes)	MIC (Staphylococcus aureus [3])	Ratio [4]	MIC (Staphylococcus aureus [5])	Ratio [6]
CCOC(=O)c1c(O)oc2c(C)c(O[C@@H]3OC(C)(C)[C@H](OC)[C@@H](OC(=O)NOC)[C@H]3O)ccc2c1=O	0.66	> 40 µg/mL	> 40 µg/mL	> 40 µg/mL	> 40 µg/mL	> 40 µg/mL	–	–	–
CCOC(=O)c1c(O)oc2c(C)c(O[C@@H]3OC(C)(C)[C@H](OC)[C@@H](OC(N)=O)[C@H]3O)ccc2c1=O	1.6	–	> 40 µg/mL	> 40 µg/mL	> 40 µg/mL	> 40 µg/mL	–	–	–
C#CCNC(=O)O[C@H]1[C@@H](O)[C@H](Oc2ccc3c(=O)c(C(=O)OCC)c(O)oc3c2C)OC(C)(C)[C@@H]1OC	0.38	20 µg/mL (≈ 38.5 µM)	> 40 µg/mL	> 40 µg/mL	> 40 µg/mL	40 µg/mL (≈ 77 µM)	–	–	–
CO[C@@H]1[C@@H](OC(N)=O)[C@@H](O)[C@H](Oc2ccc3c(O)c(NC(=O)c4ccc(O)c(CC=C(C)C)c4)c(=O)oc3c2C)OC1(C)C [NOVOBIOCIN]	–	< 0.04 µg/mL	10 µg/mL (≈ 16.3 µM)	0.6 µg/mL (≈ 0.979 µM)	0.3 µg/mL (≈ 0.49 µM)	< 0.04 µg/mL	–	–	–
CCOC(=O)c1c(O)oc2c(C)c(O[C@@H]3OC(C)(C)[C@H](OC)[C@@H](OC(=O)c4ccc(C)[nH]4)[C@H]3O)ccc2c1=O	3.1	–	> 20 µg/mL	5 µg/mL (≈ 9.17 µM)	0.3 µg/mL (≈ 0.55 µM)	0.3 µg/mL (≈ 0.55 µM)	–	–	–
C#CCONC(=O)O[C@H]1[C@@H](O)[C@H](Oc2ccc3c(=O)c(/C(C)=N/OC)c(O)oc3c2C)OC(C)(C)[C@@H]1OC	–	0.08 µg/mL (≈ 0.15 µM)	5 µg/mL (≈ 9.35 µM)	2.5 µg/mL (≈ 4.68 µM)	0.6 µg/mL (≈ 1.12 µM)	0.15 µg/mL (≈ 0.281 µM)	12.5	0.15 µg/mL (≈ 0.281 µM)	–
CO[C@@H]1[C@@H](OC(=O)c2ccc(C)[nH]2)[C@@H](O)[C@H](Oc2ccc3c(O)c(C(C)=O)c(=O)oc3c2C)OC1(C)C	2	–	5 µg/mL (≈ 9.7 µM)	2.5 µg/mL (≈ 4.85 µM)	0.3 µg/mL (≈ 0.582 µM)	< 0.04 µg/mL	–	–	–
CC#CCONC(=O)O[C@H]1[C@@H](O)[C@H](Oc2ccc3c(=O)c(C(=O)OCC)c(O)oc3c2C)OC(C)(C)[C@@H]1OC	–	10 µg/mL (≈ 18.2 µM)	> 40 µg/mL	> 40 µg/mL	> 40 µg/mL	10 µg/mL (≈ 18.2 µM)	–	40 µg/mL (≈ 72.8 µM)	0.5
C#CCONC(=O)O[C@H]1[C@@H](O)[C@H](Oc2ccc3c(O)c(C(=O)NCCO)c(=O)oc3c2C)OC(C)(C)[C@@H]1OC	–	< 0.04 µg/mL	1.2 µg/mL (≈ 2.18 µM)	1.2 µg/mL (≈ 2.18 µM)	0.6 µg/mL (≈ 1.09 µM)	< 0.04 µg/mL	2.6	0.08 µg/mL (≈ 0.145 µM)	–
C#CCONC(=O)O[C@H]1[C@@H](O)[C@H](Oc2ccc3c(O)c(/C(C)=N/OCc4ccsc4)c(=O)oc3c2C)OC(C)(C)[C@@H]1OC	–	< 0.04 µg/mL	2.5 µg/mL (≈ 4.05 µM)	0.6 µg/mL (≈ 0.973 µM)	0.15 µg/mL (≈ 0.243 µM)	< 0.04 µg/mL	1.3	–	–
C#CCONC(=O)O[C@H]1[C@@H](O)[C@H](Oc2ccc3c(O)c(C(C)=O)c(=O)oc3c2C)OC(C)(C)[C@@H]1OC	–	< 0.04 µg/mL	2.5 µg/mL (≈ 4.95 µM)	1.2 µg/mL (≈ 2.37 µM)	0.3 µg/mL (≈ 0.593 µM)	< 0.04 µg/mL	8.1	0.6 µg/mL (≈ 1.19 µM)	–
C=CCNC(=O)O[C@H]1[C@@H](O)[C@H](Oc2ccc3c(=O)c(C(=O)OCC)c(O)oc3c2C)OC(C)(C)[C@@H]1OC	0.38	20 µg/mL (≈ 38.3 µM)	> 40 µg/mL	> 40 µg/mL	> 40 µg/mL	> 40 µg/mL	–	–	–
C#CCONC(=O)O[C@H]1[C@@H](O)[C@H](Oc2ccc3c(O)c(C(N)=O)c(=O)oc3c2C)OC(C)(C)[C@@H]1OC	1	< 0.04 µg/mL	0.3 µg/mL (≈ 0.592 µM)	0.08 µg/mL (≈ 0.158 µM)	0.6 µg/mL (≈ 1.18 µM)	< 0.04 µg/mL	–	–	–
CCOC(=O)c1c(O)oc2c(C)c(O[C@@H]3OC(C)(C)[C@H](OC)[C@@H](OC(=O)NC(C)C)[C@H]3O)ccc2c1=O	0.025	> 40 µg/mL	> 40 µg/mL	> 40 µg/mL	> 40 µg/mL	> 40 µg/mL	–	–	–
C#CCONC(=O)O[C@H]1[C@@H](O)[C@H](Oc2ccc3c(O)c(C(=O)Nc4cccnc4)c(=O)oc3c2C)OC(C)(C)[C@@H]1OC	–	< 0.04 µg/mL	1.2 µg/mL (≈ 2.06 µM)	0.6 µg/mL (≈ 1.03 µM)	0.08 µg/mL (≈ 0.137 µM)	< 0.04 µg/mL	0.67	–	–
C#CCONC(=O)O[C@H]1[C@@H](O)[C@H](Oc2ccc3c(=O)c(C(=O)OCC)c(O)oc3c2C)OC(C)(C)[C@@H]1OC	5.6	0.3 µg/mL (≈ 0.56 µM)	> 40 µg/mL	10 µg/mL (≈ 18.7 µM)	20 µg/mL (≈ 37.3 µM)	1.2 µg/mL (≈ 2.24 µM)	–	2.5 µg/mL (≈ 4.67 µM)	–
C#CCONC(=O)O[C@H]1[C@@H](O)[C@H](Oc2ccc3c(O)c(C(=O)NOCC=C(C)C)c(=O)oc3c2C)OC(C)(C)[C@@H]1OC	–	0.15 µg/mL (≈ 0.254 µM)	0.6 µg/mL (≈ 1.02 µM)	0.3 µg/mL (≈ 0.508 µM)	0.08 µg/mL (≈ 0.135 µM)	< 0.04 µg/mL	2	–	–
CCOC(=O)c1c(O)oc2c(C)c(O[C@@H]3OC(C)(C)[C@H](OC)[C@@H](OC(=O)NOC(C)C)[C@H]3O)ccc2c1=O	2	> 40 µg/mL	> 40 µg/mL	> 40 µg/mL	> 40 µg/mL	> 40 µg/mL	–	–	–
CCONC(=O)OC1[C@@H](O)[C@H](Oc2ccc3c(O)c(C(=O)OCC)c(=O)oc3c2C)OC(C)(C)[C@@H]1OC (single isomer, unassigned)	2	> 40 µg/mL	> 40 µg/mL	> 40 µg/mL	40 µg/mL (≈ 76.1 µM)	20 µg/mL (≈ 38.1 µM)	–	–	–
C#CCONC(=O)O[C@H]1[C@@H](O)[C@H](Oc2ccc3c(=O)c(C(=O)NOCC)c(O)oc3c2C)OC(C)(C)[C@@H]1OC	–	0.6 µg/mL (≈ 1.09 µM)	1.2 µg/mL (≈ 2.18 µM)	0.6 µg/mL (≈ 1.09 µM)	0.15 µg/mL (≈ 0.272 µM)	< 0.04 µg/mL	5.6	0.08 µg/mL (≈ 0.145 µM)	–
C#CCONC(=O)O[C@H]1[C@@H](O)[C@H](Oc2ccc3c(=O)c(C(=O)NOC)c(O)oc3c2C)OC(C)(C)[C@@H]1OC	–	0.08 µg/mL (≈ 0.149 µM)	10 µg/mL (≈ 18.6 µM)	2.5 µg/mL (≈ 4.66 µM)	0.6 µg/mL (≈ 1.12 µM)	0.08 µg/mL (≈ 0.149 µM)	11.1	0.6 µg/mL (≈ 1.12 µM)	–
C#CCONC(=O)O[C@H]1[C@@H](O)[C@H](Oc2ccc3c(O)c(/C(C)=N/OCCN4CCOCC4)c(=O)oc3c2C)OC(C)(C)[C@@H]1OC	–	0.15 µg/mL (≈ 0.237 µM)	5 µg/mL (≈ 7.89 µM)	20 µg/mL (≈ 31.6 µM)	1.2 µg/mL (≈ 1.89 µM)	0.15 µg/mL (≈ 0.237 µM)	4	0.6 µg/mL (≈ 0.947 µM)	–
CO/N=C(\C)c1c(O)oc2c(C)c(O[C@@H]3OC(C)(C)[C@H](OC)[C@@H](OC(=O)c4ccc(C)[nH]4)[C@H]3O)ccc2c1=O	3.3	–	40 µg/mL (≈ 73.5 µM)	10 µg/mL (≈ 18.4 µM)	0.3 µg/mL (≈ 0.551 µM)	0.15 µg/mL (≈ 0.275 µM)	–	–	–
C#CCONC(=O)O[C@H]1[C@@H](O)[C@H](Oc2ccc3c(O)c(C(=O)NCCN4CCOCC4)c(=O)oc3c2C)OC(C)(C)[C@@H]1OC	–	0.08 µg/mL (≈ 0.129 µM)	1.2 µg/mL (≈ 1.94 µM)	2.5 µg/mL (≈ 4.03 µM)	1.2 µg/mL (≈ 1.94 µM)	< 0.04 µg/mL	2.6	0.08 µg/mL (≈ 0.129 µM)	–
C=CCONC(=O)O[C@H]1[C@@H](O)[C@H](Oc2ccc3c(=O)c(C(=O)OCC)c(O)oc3c2C)OC(C)(C)[C@@H]1OC	2	20 µg/mL (≈ 37.2 µM)	> 40 µg/mL	> 40 µg/mL	20 µg/mL (≈ 37.2 µM)	10 µg/mL (≈ 18.6 µM)	–	20 µg/mL (≈ 37.2 µM)	–
C#CCONC(=O)O[C@H]1[C@@H](O)[C@H](Oc2ccc3c(=O)c(/C(C)=N/OCOCCOC)c(O)oc3c2C)OC(C)(C)[C@@H]1OC	–	1.2 µg/mL (≈ 1.97 µM)	10 µg/mL (≈ 16.4 µM)	5 µg/mL (≈ 8.22 µM)	0.6 µg/mL (≈ 0.986 µM)	0.08 µg/mL (≈ 0.131 µM)	4	0.6 µg/mL (≈ 0.986 µM)	–
C#CCONC(=O)O[C@H]1[C@@H](O)[C@H](Oc2ccc3c(=O)c(/C(C)=N/OCC)c(O)oc3c2C)OC(C)(C)[C@@H]1OC	–	0.15 µg/mL (≈ 0.273 µM)	2.5 µg/mL (≈ 4.56 µM)	1.2 µg/mL (≈ 2.19 µM)	0.6 µg/mL (≈ 1.09 µM)	0.08 µg/mL (≈ 0.146 µM)	8.3	0.15 µg/mL (≈ 0.273 µM)	–
CO[C@@H]1[C@@H](OC(=O)c2ccc(C)[nH]2)[C@@H](O)[C@H](Oc2ccc3c(O)c(C(N)=O)c(=O)oc3c2C)OC1(C)C	1.67	–	2.5 µg/mL (≈ 4.84 µM)	2.5 µg/mL (≈ 4.84 µM)	0.15 µg/mL (≈ 0.29 µM)	< 0.04 µg/mL	–	–	–

— ChEMBL document CHEMBL1132760, “Coumarin inhibitors of gyrase B with N-propargyloxy-carbamate as an effective pyrrole bioisostere” (2000)
